How the values were obtained:
[1] = Oral bioavailability in cynomolgus monkey at 5 mg/kg; type: ADME, organism-based, Macaca fascicularis; settings: in vivo
Summary of the method: (§1)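 Single-dose PK in rats or cynomolgus monkeys; intravenous dose 2 mg/Kg, oral dose 5 mg/Kg; parameters reported as means.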

[2] = AUC in rat at 2 mg/kg, iv and 5 mg/kg, po; type: ADME, organism-based; settings: plasma; summary of the method: as §1
Hepatitis C virus [3] = assay: Antiviral activity against HCV1b infected in human 2209-23 cells assessed as inhibition of virus RNA replication by Renilla luciferase reporter gene assay in presence of 40% human serum; type: functional, organism-based, Hepacivirus hominis; settings: genotype 1b
Summary of the method: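 Serum-shift version of the HCV subgenomic replicon (GT-1b) cell assay, with 40% human serum added to assess the effect of protein binding.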

[4] = Oral bioavailability in rat at 5 mg/kg; type: ADME, organism-based; settings: in vivo; summary of the method: as §1
Hepatitis C virus [5] = assay: Ratio of EC50 for HCV GT-1a replicon over EC50 for HCV GT-1b replicon
[6] = Metabolic stability in cynomolgus monkey liver microsomes; type: ADME, Macaca fascicularis, Microsome; settings: read-out: Stability
Hepatitis C virus [7] = assay: Selectivity ratio, EC50 for HCV1b in presence of 40% human serum to EC50 for HCV1b in presence of 5% fetal bovine serum; type: functional, Hepacivirus hominis, genotype 1b
[8] = Clearance in rat at 2 mg/kg, iv and 5 mg/kg, po; type: ADME, organism-based; settings: in vivo; summary of the method: as §1
[9] = Half life in cynomolgus monkey at 2 mg/kg, iv and 5 mg/kg, po; type: ADME, organism-based, Macaca fascicularis; settings: in vivo; summary of the method: as §1
Caco-2 = assay: Efflux ratio of permeability from basolateral to apical over apical to basolateral side in human Caco-2 cells after 21 days; settings: caco-2, 504 h
[10] = Half life in rat at 2 mg/kg, iv and 5 mg/kg, po; type: ADME, organism-based; settings: in vivo; summary of the method: as §1
[11] = Metabolic stability in rat liver microsomes; type: ADME, Microsome; settings: read-out: Stability
Genome polyprotein = Genome polyprotein (Hepatitis C virus genotype 1b (isolate Con1) (HCV), UniProt Q9WMX2); assay: Inhibition of […] con1 NS5B polymerase assessed as [3H]UTP incorporation into acid insoluble RNA product
[12] = Clearance in cynomolgus monkey at 2 mg/kg, iv and 5 mg/kg, po; type: ADME, organism-based, Macaca fascicularis; settings: in vivo; summary of the method: as §1
[13] = AUC in cynomolgus monkey at 2 mg/kg, iv and 5 mg/kg, po; type: ADME, organism-based, Macaca fascicularis; settings: plasma; summary of the method: as §1
Hepatitis C virus [14] = assay: Antiviral activity against HCV1b infected in human 2209-23 cells assessed as inhibition of virus RNA replication by Renilla luciferase reporter gene assay in presence of 5% fetal bovine serum; type: functional, organism-based, Hepacivirus hominis; settings: genotype 1b
Summary of the method: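 Cell-based HCV subgenomic replicon (genotype 1b) assay run in medium containing 5% fetal bovine serum.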

Hepatitis C virus [15] = assay: Antiviral activity against HCV1b infected in human 2209-23 cells assessed as inhibition of virus RNA replication by Renilla luciferase reporter gene assay; type: functional, organism-based, Hepacivirus hominis; settings: genotype 1b

Sequence of Genome polyprotein (Q9WMX2 2420-3010 limits assumed): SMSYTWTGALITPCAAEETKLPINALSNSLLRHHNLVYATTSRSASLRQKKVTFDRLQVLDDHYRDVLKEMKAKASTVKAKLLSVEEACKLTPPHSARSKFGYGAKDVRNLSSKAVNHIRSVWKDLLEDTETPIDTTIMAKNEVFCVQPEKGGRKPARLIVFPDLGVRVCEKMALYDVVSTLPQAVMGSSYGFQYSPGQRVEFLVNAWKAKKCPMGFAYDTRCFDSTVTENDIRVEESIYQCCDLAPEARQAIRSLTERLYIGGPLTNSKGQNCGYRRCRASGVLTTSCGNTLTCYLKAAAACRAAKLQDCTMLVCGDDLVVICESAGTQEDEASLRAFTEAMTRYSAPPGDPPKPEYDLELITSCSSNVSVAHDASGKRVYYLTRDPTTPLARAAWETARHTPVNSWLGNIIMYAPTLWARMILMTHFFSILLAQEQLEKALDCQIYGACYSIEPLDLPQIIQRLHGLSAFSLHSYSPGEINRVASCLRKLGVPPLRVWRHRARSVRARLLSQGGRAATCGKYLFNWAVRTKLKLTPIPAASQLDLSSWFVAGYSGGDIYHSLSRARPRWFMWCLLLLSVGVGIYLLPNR

EC50 (Hepatitis C virus [3]) [nM]	IC50 (Genome polyprotein) [nM]	EC50 (Hepatitis C virus [14]) [nM]	Structure (SMILES)	Ratio EC50 (Hepatitis C virus [5])	Ratio IC50 (Hepatitis C virus [7])	also measured
2570	4	82	Cc1cc(CN2C(=O)C(C3=NS(=O)(=O)c4c(CNS(C)(=O)=O)cccc43)=C(O)[C@@H]2C(C)(C)C)ccc1F	2	31.3	bioavailability [1]: 11%; AUC [2]: 2750 ng·h/mL; bioavailability [4]: 17%; microsomal CLint [6]: 23 µL/min/mg; clearance [8]: 8.4 mL/min/kg; half-life [9]: 1.75 h; Ratio (Caco-2): 31; half-life [10]: 4.18 h; microsomal CLint [11]: 431 µL/min/mg; clearance [12]: 10 mL/min/kg; AUC [13]: 1230 ng·h/mL
3040	10	108	CN(Cc1cccc2c1S(=O)(=O)N=C2C1=C(O)[C@H](C(C)(C)C)N(Cc2ccc(F)c(Cl)c2)C1=O)S(C)(=O)=O	–	28.1	–
2900	6	228	CC(C)(C)[C@H]1C(O)=C(C2=NS(=O)(=O)c3c(OCS(N)(=O)=O)cccc32)C(=O)N1Cc1ccc(F)cc1	–	12.7	–
–	43	–	CC(C)(C)[C@H]1C(O)=C(C2=NS(=O)(=O)c3cc(CNS(C)(=O)=O)ccc32)C(=O)N1Cc1ccc(F)cc1	–	–	EC50 (Hepatitis C virus [15]): 3840 nM
1270	1	272	CN(Cc1cccc2c1S(=O)(=O)N=C2C1=C(O)[C@H](C(C)(C)C)N(Cc2ccc(F)cc2)C1=O)S(N)(=O)=O	–	5.9	–
4660	9	235	CC(C)(C)[C@H]1C(O)=C(C2=NS(=O)(=O)c3c(OCS(C)(=O)=O)cccc32)C(=O)N1Cc1ccc(F)cc1	–	19.8	–
4660	12	202	CC(C)(C)[C@H]1C(O)=C(C2=NS(=O)(=O)c3c(CN4CCCCS4(=O)=O)cccc32)C(=O)N1Cc1ccc(F)cc1	–	23.1	–
1070	5	129	Cc1cc(CN2C(=O)C(C3=NS(=O)(=O)c4c(CN(C)S(C)(=O)=O)cccc43)=C(O)[C@@H]2C(C)(C)C)ccc1F	2	8.27	AUC [2]: 582 ng·h/mL; bioavailability [4]: 24%; clearance [8]: 34.4 mL/min/kg; Ratio (Caco-2): 4.3; half-life [10]: 3.37 h; microsomal CLint [11]: 939 µL/min/mg
1300	3	105	CC(C)(C)[C@H]1C(O)=C(C2=NS(=O)(=O)c3c(CNS(N)(=O)=O)cccc32)C(=O)N1Cc1ccc(F)cc1	–	12.4	–
–	5	–	CC(C)(C)[C@H]1C(O)=C(C2=NS(=O)(=O)c3c(NS(C)(=O)=O)cccc32)C(=O)N1Cc1ccc(F)cc1	–	–	EC50 (Hepatitis C virus [15]): 4920 nM
4800	4	282	CC(C)(C)[C@H]1C(O)=C(C2=NS(=O)(=O)c3c(CCS(C)(=O)=O)cccc32)C(=O)N1Cc1ccc(F)cc1	–	17	–
1170	3	76	Cc1cc(CN2C(=O)C(C3=NS(=O)(=O)c4c(CNS(N)(=O)=O)cccc43)=C(O)[C@@H]2C(C)(C)C)ccc1F	2	15.3	AUC [2]: 102 ng·h/mL; bioavailability [4]: 8.2%; clearance [8]: 48 mL/min/kg; Ratio (Caco-2): 6.7; half-life [10]: 4.7 h; microsomal CLint [11]: 239 µL/min/mg
3730	–	100	CC(C)(C)[C@H]1C(O)=C(C2=NS(=O)(=O)c3c(CNS(C)(=O)=O)cccc32)C(=O)N1Cc1ccc(F)cc1	2	37.3	–

Source: ChEMBL document CHEMBL1155198, “Non-nucleoside inhibitors of HCV polymerase NS5B. Part 4: structure-based design, synthesis, and biological evaluation of benzo[d]isothiazole-1,1-dioxides” (Bioorg Med Chem Lett, 2009)
